Assay results reported in ChEMBL document CHEMBL1137312, “Design and synthesis of a novel photoaffinity ligand for the dopamine and serotonin transporters based on 2beta-carbomethoxy-3beta-biphenyltropane” (J Med Chem, 2006).
The source made the active and inactive calls. The rule behind the calls is not given here.

Columns and labels:
[1] = target: Sodium-dependent dopamine transporter (Rattus norvegicus, UniProt P23977); test: Displacement of [3H]WIN-35428 from DAT in rat striatal membrane; assay type: cell membranes, Striatum
Chain of Sodium-dependent dopamine transporter (P23977 whole entry): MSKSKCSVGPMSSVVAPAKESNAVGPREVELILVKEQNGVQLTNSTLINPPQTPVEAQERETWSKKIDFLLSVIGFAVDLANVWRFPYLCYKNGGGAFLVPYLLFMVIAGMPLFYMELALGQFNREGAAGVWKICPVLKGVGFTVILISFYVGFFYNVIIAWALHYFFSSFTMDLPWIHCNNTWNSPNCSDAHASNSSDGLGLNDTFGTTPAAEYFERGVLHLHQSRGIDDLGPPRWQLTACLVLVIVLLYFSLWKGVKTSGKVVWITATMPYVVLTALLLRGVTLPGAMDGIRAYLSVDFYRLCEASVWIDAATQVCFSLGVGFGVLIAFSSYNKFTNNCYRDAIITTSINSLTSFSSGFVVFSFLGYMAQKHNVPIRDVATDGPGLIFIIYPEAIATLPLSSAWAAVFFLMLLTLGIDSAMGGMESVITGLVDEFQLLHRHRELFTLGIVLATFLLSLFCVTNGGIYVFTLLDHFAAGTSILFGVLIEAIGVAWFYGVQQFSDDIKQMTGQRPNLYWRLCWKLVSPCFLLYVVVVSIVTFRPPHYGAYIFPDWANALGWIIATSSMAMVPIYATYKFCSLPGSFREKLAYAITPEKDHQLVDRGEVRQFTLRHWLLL
Outline: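 Competition binding against [3H]WIN 35 428 in rat striatal membranes. Ligand was used as free base, freshly prepared and kept in the dark. Ki from at least three independent experiments, each in triplicate. Values are mean ± SEM.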

[2] = target: Sodium-dependent serotonin transporter (Rattus norvegicus, UniProt P31652); test: Displacement of [3H]citaloporam from SERT in rat brain; assay type: tissue-based
Chain of Sodium-dependent serotonin transporter (P31652 whole entry): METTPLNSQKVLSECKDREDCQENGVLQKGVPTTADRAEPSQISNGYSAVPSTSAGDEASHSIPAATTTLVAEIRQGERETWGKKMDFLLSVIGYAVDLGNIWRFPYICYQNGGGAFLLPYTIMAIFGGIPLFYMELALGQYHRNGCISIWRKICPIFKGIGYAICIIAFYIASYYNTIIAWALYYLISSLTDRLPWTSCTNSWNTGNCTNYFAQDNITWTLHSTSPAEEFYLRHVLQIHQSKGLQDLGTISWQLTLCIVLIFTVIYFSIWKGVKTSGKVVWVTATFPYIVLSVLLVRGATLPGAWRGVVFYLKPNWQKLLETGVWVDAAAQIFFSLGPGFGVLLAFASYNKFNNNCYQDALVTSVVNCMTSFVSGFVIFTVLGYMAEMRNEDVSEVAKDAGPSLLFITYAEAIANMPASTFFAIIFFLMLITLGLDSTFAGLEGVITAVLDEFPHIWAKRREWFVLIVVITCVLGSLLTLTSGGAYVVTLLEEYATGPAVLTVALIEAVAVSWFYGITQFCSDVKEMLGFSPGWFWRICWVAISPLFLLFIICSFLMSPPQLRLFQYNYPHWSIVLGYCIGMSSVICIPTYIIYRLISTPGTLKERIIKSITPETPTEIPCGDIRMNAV
Outline: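 Competition binding against [3H]citalopram in rat brain stem or midbrain membranes. Ligand was used as free base, freshly prepared and kept in the dark. Ki from at least three independent experiments, each in triplicate. Values are mean ± SEM.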

[3] = target: Sodium-dependent serotonin transporter (Homo sapiens) (UniProt P31645); test: Photo labeling activity at human SERT expressed in HEK293 cells in the presence of (-)cocaine; assay type: cell-based; conditions: tested as the 125I-labelled form
Chain of Sodium-dependent serotonin transporter (Homo sapiens) (P31645 whole entry, looked up): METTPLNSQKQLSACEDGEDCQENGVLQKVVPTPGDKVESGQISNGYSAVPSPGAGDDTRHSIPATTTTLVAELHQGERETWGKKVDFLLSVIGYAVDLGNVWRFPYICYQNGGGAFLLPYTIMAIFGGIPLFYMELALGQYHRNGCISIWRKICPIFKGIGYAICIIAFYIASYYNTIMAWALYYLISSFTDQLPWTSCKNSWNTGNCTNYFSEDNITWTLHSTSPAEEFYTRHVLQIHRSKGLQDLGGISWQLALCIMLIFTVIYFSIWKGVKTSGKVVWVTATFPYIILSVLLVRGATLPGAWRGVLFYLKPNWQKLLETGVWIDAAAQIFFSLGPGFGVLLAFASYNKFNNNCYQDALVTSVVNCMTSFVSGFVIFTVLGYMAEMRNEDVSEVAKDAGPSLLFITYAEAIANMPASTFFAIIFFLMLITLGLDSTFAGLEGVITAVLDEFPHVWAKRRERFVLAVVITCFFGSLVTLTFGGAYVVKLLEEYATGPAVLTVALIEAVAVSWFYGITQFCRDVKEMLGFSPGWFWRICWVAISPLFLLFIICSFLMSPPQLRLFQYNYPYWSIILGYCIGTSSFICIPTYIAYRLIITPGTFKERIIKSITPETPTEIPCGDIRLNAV
Outline: (§1)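 Cocaine-protection version of the photolabeling. HEK 293 cells expressing hDAT or hSERT were photolabeled with [125I] azido ligand in the presence of 10 µM (-)cocaine. Cells were solubilized and immunoprecipitated with transporter-specific antisera. Read-out was SDS-PAGE and autoradiography.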

[4] = target: Sodium-dependent dopamine transporter (Homo sapiens) (UniProt Q01959); test: Photo labeling activity at human DAT expressed in HEK293 cells in the presence of (-)cocaine; assay type: cell-based; conditions: tested as the 125I-labelled form; outline: as §1
Chain of Sodium-dependent dopamine transporter (Homo sapiens) (Q01959 whole entry): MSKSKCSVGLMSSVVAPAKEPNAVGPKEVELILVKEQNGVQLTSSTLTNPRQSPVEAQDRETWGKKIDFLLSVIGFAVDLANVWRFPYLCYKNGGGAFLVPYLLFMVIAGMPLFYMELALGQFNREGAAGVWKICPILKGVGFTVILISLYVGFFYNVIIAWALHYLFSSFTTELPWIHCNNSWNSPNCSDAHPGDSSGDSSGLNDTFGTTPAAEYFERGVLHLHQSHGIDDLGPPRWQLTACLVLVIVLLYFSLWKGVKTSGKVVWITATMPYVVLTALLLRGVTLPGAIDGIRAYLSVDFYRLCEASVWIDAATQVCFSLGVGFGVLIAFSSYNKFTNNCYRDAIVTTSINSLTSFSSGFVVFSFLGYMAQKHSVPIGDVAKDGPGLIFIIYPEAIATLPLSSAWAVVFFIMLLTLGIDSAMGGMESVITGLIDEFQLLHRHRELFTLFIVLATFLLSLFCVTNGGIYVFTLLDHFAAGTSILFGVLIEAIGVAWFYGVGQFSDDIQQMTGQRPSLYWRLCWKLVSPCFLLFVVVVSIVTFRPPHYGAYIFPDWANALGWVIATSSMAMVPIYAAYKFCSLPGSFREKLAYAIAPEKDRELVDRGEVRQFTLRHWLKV

[5] = target: Sodium-dependent serotonin transporter (Homo sapiens) (UniProt P31645); test: Photo labeling activity at human SERT expressed in HEK293 cells; assay type: cell-based; conditions: tested as the 125I-labelled form
Outline: (§2)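 HEK 293 cells expressing hDAT or hSERT were photolabeled with [125I] azido ligand (specific activity about 2000 mCi/µmol, radiochemical purity 99%). Cells were solubilized and lysates immunoprecipitated with DAT- or SERT-specific antisera. Read-out was SDS-PAGE and autoradiography, detecting labeled protein bands of 80 or 66 kDa.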

[6] = target: Sodium-dependent dopamine transporter (Homo sapiens) (UniProt Q01959); test: Photo labeling activity at human DAT expressed in HEK293 cells; assay type: cell-based; conditions: tested as the 125I-labelled form; outline: as §2

## COC(=O)[C@@H]1C2CCC(C[C@@H]1c1ccc(-c3ccc(N)cc3)cc1)N2C (some centres undefined)
[1]
  Ki: 12.9 nM
[2]
  Ki: 1070 nM

## COC(=O)[C@@H]1C2CCC(C[C@@H]1c1ccc(-c3ccc(N=[N+]=[N-])c(I)c3)cc1)N2C (some centres undefined)
[3]
  Activity: inactive
[4]
  Activity: inactive
[1]
  Ki: 15.1 nM
[2]
  Ki: 109 nM
[5]
  Activity: Active
[6]
  Activity: Active

## COC(=O)[C@@H]1C2CCC(C[C@@H]1c1ccc(-c3ccc([N+](=O)[O-])cc3)cc1)N2C (some centres undefined)
[1]
  Ki: 5.03 nM
[2]
  Ki: 51 nM

## COC(=O)[C@@H]1C2CCC(C[C@@H]1c1ccc(Br)cc1)N2C (some centres undefined)
[1]
  Ki: 0.42 nM
[2]
  Ki: 4.1 nM

## COC(=O)[C@@H]1C2CCC(C[C@@H]1c1ccc(-c3ccc(N)c(I)c3)cc1)N2C (some centres undefined)
[1]
  Ki: 134 nM
[2]
  Ki: 8.82 nM
